This is an account of results in ChEMBL document CHEMBL1121439, “Accumulation of drugs by guinea pig isolated atria. Quantitative correlations” (J Med Chem, 1980).

The nature of data set [1]: Partition coefficient (logP). The class given is physicochemical. As to conditions: octanol/water.
The nature of data set [2]: Tested for the dissociation constant of the compound. The class given is ADME.
Data set [3] deals with T1, Albumin (Homo sapiens, UniProt P02768). In words: Ability to bind to human serum albumin (HSA).
The species named for another data set is Cavia porcellus. In words: Ability to bind to guinea pig atrial homogenate. The note with it: Cardiac atrium. The procedure, abridged:
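Guinea pig left and right atria were blotted 90 s, weighed, and homogenized (6%, g/v) in ice-cold 0.067 M Sørensen phosphate buffer, pH 7.4, for three 20-s bursts. Radiolabeled drug (3.3×10^-6 M) was incubated with 4% (g/v) homogenate for 90 min at room temperature under partial saturation. Total aliquot and supernatant after 145000g, 15 h, 25 °C were counted. Result given as log B/F.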

For data set [4], the target named is T1, Albumin. Put plainly: Ability to bind to human serum albumin. The procedure, abridged:
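Purified human serum albumin, 4% (g/v), with radiolabeled drug at 3.3×10^-6 M in 0.067 M Sørensen phosphate buffer pH 7.4 (partial saturation). Incubated 90 min at room temperature. Radioactivity counted in an aliquot before and after centrifugation at 145000g for 15 h at 25 °C. Binding expressed as log B/F.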

What is called logP is the decadic logarithm of the partition coefficient of the neutral form, usually between octanol and water. In general, pKa refers to the pH at which an ionisable group is half protonated.

T1 sequence (P02768 whole entry): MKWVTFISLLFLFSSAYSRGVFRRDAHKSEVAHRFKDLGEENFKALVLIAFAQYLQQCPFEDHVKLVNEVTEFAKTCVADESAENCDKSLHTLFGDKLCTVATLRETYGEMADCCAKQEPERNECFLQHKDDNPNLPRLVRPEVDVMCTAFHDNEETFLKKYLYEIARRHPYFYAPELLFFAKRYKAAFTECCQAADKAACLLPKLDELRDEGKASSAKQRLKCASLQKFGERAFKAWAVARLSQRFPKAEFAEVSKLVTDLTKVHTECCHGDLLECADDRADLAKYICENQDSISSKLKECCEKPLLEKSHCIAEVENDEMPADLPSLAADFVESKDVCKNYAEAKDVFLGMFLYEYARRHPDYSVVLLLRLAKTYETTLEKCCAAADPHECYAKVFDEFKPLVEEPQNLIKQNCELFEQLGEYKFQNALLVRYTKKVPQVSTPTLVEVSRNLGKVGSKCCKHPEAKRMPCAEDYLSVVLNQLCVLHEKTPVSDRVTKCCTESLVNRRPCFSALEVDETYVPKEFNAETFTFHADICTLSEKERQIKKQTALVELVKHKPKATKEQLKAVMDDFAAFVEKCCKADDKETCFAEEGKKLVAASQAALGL

As for `CCC(c1ccccc1)c1c(O)c2ccccc2oc1=O` (configuration not stated) [PHENPROCOUMON], the logP in data set [1] (read-out: logP) amounted to 3.62. Also, the pKa in data set [2] came out at 5. The “Log B/F” value on Albumin [3] is reported as 2.128.
As for `OC[C@H]1O[C@@](CO)(O[C@H]2O[C@H](CO)[C@@H](O)[C@H](O)[C@H]2O)[C@@H](O)[C@@H]1O`, the Log B/F in the data set filed under Cavia porcellus was -4.
In the case of `C=CCc1ccccc1OCC(O)CNC(C)C` (configuration not stated) [ALPRENOLOL], the logP in data set [1] (read-out: logP) was 3.1. Moreover, the Log B/F in the data set filed under Cavia porcellus was -0.158.
In data set [2], `COc1ccc(CCN(C)CCCC(C#N)(c2ccc(OC)c(OC)c2)C(C)C)cc1OC` (configuration not stated) showed a pKa of 9.2. In the data set listed under Cavia porcellus, this compound returned a Log B/F of 0.114.
For the compound `CCC1(c2ccccc2)C(=O)NC(=O)NC1=O` [PHENOBARBITAL], the logP in data set [1] (read-out: logP) was 1.43. This compound also displayed a pKa in data set [2] of 7.5. Also, the “Log B/F” value at Albumin [3] is on record as 0.11.
In the case of `C[C@@H]1C[C@H]2[C@@H]3CCC4=CC(=O)C=C[C@]4(C)[C@@]3(F)[C@@H](O)C[C@]2(C)[C@@]1(O)C(=O)CO` [DEXAMETHASONE], the logP in data set [1] (read-out: logP) was determined as 1.74.
Still for that read-out and setting: then `COc1ccc2c(c1)c(CC(=O)O)c(C)n2C(=O)c1ccc(Cl)cc1` [INDOMETHACIN], with 2; and `COCCc1ccc(OCC(O)CNC(C)C)cc1` (configuration not stated) [METOPROLOL], with 2.34.
As to `O=C1CCC(c2ccccc2)(C2CCN(Cc3ccccc3)CC2)C(=O)N1` (configuration not stated) [BENZETIMIDE], the logP in data set [1] (read-out: logP) came to 3.55. Also, the Log B/F in the data set listed under Cavia porcellus was -0.184; on Albumin [4], 0.087.
Regarding `O=C(O)[C@H]1O[C@@H](O)[C@H](O)[C@@H](O)[C@@H]1O` [GLUCURONATE], the logP in data set [1] (read-out: logP) was -2.57. Also, in data set [2], the pKa amounted to 3.2. The figures for the “Log B/F” value at Albumin [3] and in the data set filed under Cavia porcellus were -2 and -4, respectively.
In the case of `CCCNC(C)C(=O)Nc1c(C)csc1C(=O)OC` (configuration not stated) [ARTICAINE], the logP in data set [1] is 2.41. Besides, the pKa in data set [2] came to 7.8. For the same compound, the “Log B/F” value was -0.281 on Albumin [3] and -0.739 in the data set listed under Cavia porcellus.
Consider `C[C@H]1O[C@@H](O[C@H]2[C@@H](O)C[C@H](O[C@H]3[C@@H](O)C[C@H](O[C@H]4CC[C@@]5(C)[C@H](CC[C@@H]6[C@@H]5CC[C@]5(C)[C@@H](C7=CC(=O)OC7)CC[C@]65O)C4)O[C@@H]3C)O[C@@H]2C)C[C@H](O)[C@@H]1O` [DIGITOXIN], for which, in data set [1] (read-out: logP), the logP was 1.76. Further, the “Log B/F” value on Albumin [3] is reported as 3.222.
